Results published in ChEMBL document CHEMBL3875170, “2-Methyl-4/5-nitroimidazole derivatives potentiated against sexually transmitted Trichomonas: Design, synthesis, biology and 3D-QSAR study” (Eur J Med Chem, 2016).
In brackets after ≈: the same amount, converted by molar mass. Activity calls are given as the source filed them. The calls are words filed in the database; no cut-off is given here.

Assays:
Trichomonas vaginalis [1] = assay: Antiparasitic activity against metronidazole sensitive Trichomonas vaginalis ATCC 33592 after 48 hrs by trypan blue exclusion assay; assay type: functional; conditions: ATCC 33592, 48 h
Trichomonas vaginalis [2] = assay: Antiparasitic activity against metronidazole resistant Trichomonas vaginalis ATCC 50143 after 48 hrs by trypan blue exclusion assay; assay type: functional; conditions: ATCC 50143, 48 h
Outline: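 T. vaginalis trophozoites ([…]), log phase, grown in TYM with 10% FCS, vitamin mix and penicillin/streptomycin at 37 °C. Test agents from DMSO stocks serially diluted in TYM; DMSO/TYM vehicle controls. Anaerobic incubation at 37 °C with microscopic viability checks from 3 to 48 h by trypan blue exclusion. MIC is the lowest concentration killing all cells by 48 h. Repeated three times.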

[3] = Cytotoxicity against human HeLa cells after 24 hrs by MTT assay; assay type: toxicity, cell-based
Outline: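 HeLa cells seeded at 2 × 10⁴ per well in DMEM with 10% FCS, in triplicate, and held 24 h at 37 °C in 5% CO₂. Exposed to compound dilutions for 24 h; controls received 0.05% DMSO. MTT in PBS pH 7.4 added, formazan dissolved in DMSO, OD540 read. IC50 taken as the concentration killing 50% of cells.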

[4] = Selectivity index, ratio of IC50 for human HeLa cells to MIC for metronidazole sensitive Trichomonas vaginalis ATCC 33592; assay type: toxicity, cell-based; conditions: read-out: Selectivity Index
Outline: (§1)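 SI is HeLa IC50 divided by parasite MIC. HeLa cells seeded at 2 × 10⁴/well in triplicate in DMEM with 10% FCS, 24 h at 37 °C in 5% CO2. Medium then replaced with compound dilutions (0.05% DMSO controls) for 24 h. Viability by MTT read at OD540; IC50 is the concentration killing 50% of cells. MIC from 48 h trypan blue parasite killing in TYM.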

[5] = Selectivity index, ratio of IC50 for human HeLa cells to MIC for metronidazole resistant Trichomonas vaginalis ATCC 50143; assay type: toxicity, cell-based; conditions: read-out: Selectivity Index; outline: as §1
Trichomonas vaginalis [6] = assay: Potency index, ratio of metronidazole MIC to compound MIC for metronidazole sensitive Trichomonas vaginalis ATCC 33592; assay type: functional
Trichomonas vaginalis [7] = assay: Potency index, ratio of metronidazole MIC to compound MIC for metronidazole resistant Trichomonas vaginalis ATCC 50143; assay type: functional
Trichomonas vaginalis [8] = assay: Antiparasitic activity against Trichomonas vaginalis in po dosed mouse assessed as size of abscess at 50 mg/kg, po administered daily for 7 days measured 7 days post last dose (reference value: 113 mm'2); assay type: functional
Outline: (§2)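 Six-week-old mice inoculated subcutaneously in the left hind flank with 50 µL of 2 × 10⁶ saline-washed trophozoites/mL grown in TYM. Abscess confirmed by palpation at day 7 and by fine-needle biopsy. Oral dosing in gum acacia at 50 or 100 mg/kg daily; controls received vehicle. Abscess size measured longitudinally each day and area calculated; n = 3 per group.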

Trichomonas vaginalis [9] = assay: Antiparasitic activity against Trichomonas vaginalis in po dosed mouse assessed as size of abscess at 100 mg/kg, po administered daily for 7 days measured 7 days post last dose (reference value: 113 mm'2); assay type: functional; outline: as §2
[10] = Cmax in Sprague Dawley rat at 50 mg/kg, po; assay type: ADME, organism-based; set-up: dose 50 mg/kg, route oral; conditions: in vivo
Outline: (§3)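 Overnight-fasted (12–16 h) rats, n = 4 per time point, given a single oral dose of 50 mg/kg as a 12.5 mg/mL suspension in 1% w/v gum acacia and water. Blood sampled at set times up to 24 h; serum stored at −80 °C. Analysis by LC-MS/MS in positive-ion MRM mode with phenacetin as internal standard; parameters derived by non-compartmental analysis. Values are means of four rats.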

[11] = Tmax in Sprague Dawley rat at 50 mg/kg, po; assay type: ADME, organism-based; conditions: in vivo; outline: as §3
[12] = Volume of distribution at steady state in Sprague Dawley rat at 50 mg/kg, po; assay type: ADME, organism-based; conditions: in vivo; outline: as §3
[13] = AUClast in Sprague Dawley rat at 50 mg/kg, po; assay type: ADME, organism-based; set-up: dose 50 mg/kg, route oral, time 0 - last; conditions: in vivo; outline: as §3
[14] = Half life in Sprague Dawley rat at 50 mg/kg, po; assay type: ADME, organism-based; conditions: in vivo; outline: as §3
[15] = Clearance in Sprague Dawley rat at 50 mg/kg, po; assay type: ADME, organism-based; conditions: in vivo; outline: as §3
Trichomonas vaginalis [16] = assay: Antiparasitic activity against Trichomonas vaginalis in po dosed mouse assessed as size of abscess at 50 mg/kg, po administered daily for 5 days measured 5 days post last dose (reference value: 120 mm'2); assay type: functional; outline: as §2
Trichomonas vaginalis [17] = assay: Antiparasitic activity against Trichomonas vaginalis in po dosed mouse assessed as size of abscess at 100 mg/kg, po administered daily for 5 days measured 5 days post last dose (reference value: 120 mm'2); assay type: functional; outline: as §2
Trichomonas vaginalis [18] = assay: Antiparasitic activity against Trichomonas vaginalis assessed as decrease in parasite free thiol levels at MIC after 24 hrs by fluorometric thiol detector-based fluorescence microscopic method; assay type: functional
Outline: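 Cells pelleted (700 × g, 10 min, 4 °C), washed 2–3 times in PBS, then stained 5 min in the dark with fluorometric thiol detector (pre-diluted 100×). Imaged by epifluorescence microscopy, UV-1A filter, with equal exposure times for all samples.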

| SMILES | MIC (Trichomonas vaginalis [1]) [µM] | MIC (Trichomonas vaginalis [2]) [µM] | IC50 at 24 h [3] [µM] | selectivity ratio [4] | selectivity ratio [5] | Ratio (Trichomonas vaginalis [6]) | Ratio (Trichomonas vaginalis [7]) | Activity (Trichomonas vaginalis [8]) [mm2] | Activity (Trichomonas vaginalis [9]) [mm2] | Cmax [10] [ng/mL] | Tmax [11] [h] | Vdss [12] [L/kg] | AUClast [13] [ng·h/mL] | half-life [14] [h] | CL [15] [mL/min/kg] | Activity (Trichomonas vaginalis [16]) | Activity (Trichomonas vaginalis [17]) | Activity (Trichomonas vaginalis [18]) |
| --- | --- | --- | --- | --- | --- | --- | --- | --- | --- | --- | --- | --- | --- | --- | --- | --- | --- | --- |
| Cc1ncc([N+](=O)[O-])n1CC(O)CSC(=S)N1CCN(c2ccccc2F)CC1 (racemic) | 14.2 (≈ 6.25 µg/mL) | 56.9 (≈ 25 µg/mL) | 3240 | 227 | 56 | <=2.4 | <=12.7 | – | – | – | – | – | – | – | – | – | – | – |
| Cc1ncc([N+](=O)[O-])n1CC(O)CSC(=S)N1CCN(c2cccc(Cl)c2Cl)CC1 (racemic) | 16 (≈ 7.83 µg/mL) | 128 (≈ 62.7 µg/mL) | 1000 | 62 | 7 | <=2.4 | <=12.7 | – | – | – | – | – | – | – | – | – | – | – |
| Cc1ncc([N+](=O)[O-])n1CC(O)CSC(=S)N1CCC(Cc2ccccc2)CC1 (racemic) | 14.4 (≈ 6.26 µg/mL) | 28.8 (≈ 12.5 µg/mL) | 1320 | 91 | 45 | <=2.4 | 2.5 - 12.6 | – | – | – | – | – | – | – | – | – | – | – |
| Cc1ncc([N+](=O)[O-])n1CC(O)CSC(=S)N1CCN(c2cccc(Cl)c2)CC1 (racemic) | 17.2 (≈ 7.82 µg/mL) | 68.7 (≈ 31.3 µg/mL) | 1080 | 62 | 15 | <=2.4 | <=12.7 | – | – | – | – | – | – | – | – | – | – | – |
| Cc1ncc([N+](=O)[O-])n1CC(O)CSC(=S)N1CCN(c2ccccc2)CC1 (racemic) | 8.55 (≈ 3.6 µg/mL) | 37.1 (≈ 15.6 µg/mL) | > 5000 | > 584 | > 135 | 2.4 | <=12.7 | 1.55 | 0.785 | 35.2 | 4 | 80.6 | 149.1 | 5 | 272 | 1 - 5 mm2 | 1 - 5 mm2 | Active |
| Cc1ncc([N+](=O)[O-])n1CCO [METRONIDAZOLE] | 21.1 (≈ 3.6 µg/mL) | 365 (≈ 62.6 µg/mL) | > 5000 | > 238 | > 13 | – | – | 1.57 | – | – | – | – | – | – | – | 1 - 5 mm2 | – | – |
| Cc1ncc([N+](=O)[O-])n1CC(O)CSC(=S)N1CCCC(C)C1 (racemic) | 17.4 (≈ 6.26 µg/mL) | 69.8 (≈ 25 µg/mL) | 609 | 35 | 8 | <=2.4 | 2.5 - 12.6 | – | – | – | – | – | – | – | – | – | – | – |
| Cc1ncc([N+](=O)[O-])n1CC(O)Cn1ccnn1 (racemic) | 12.4 (≈ 3.12 µg/mL) | 99.2 (≈ 25 µg/mL) | > 5000 | > 416 | > 50 | <=2.4 | <=12.7 | – | – | – | – | – | – | – | – | – | – | – |
| Cc1ncc([N+](=O)[O-])n1CC(O)CSC(=S)N1CCN(C(=O)OC(C)(C)C)CC1 (racemic) | 17.6 (≈ 7.82 µg/mL) | 70.2 (≈ 31.3 µg/mL) | 689 | 39 | 9 | <=2.4 | <=12.7 | – | – | – | – | – | – | – | – | – | – | – |
| CCN1CCN(CC(O)Cn2c([N+](=O)[O-])cnc2C)CC1 (racemic) | 12.1 (≈ 3.6 µg/mL) | 105 (≈ 31.3 µg/mL) | 4940 | 407 | 47 | <=2.4 | <=12.7 | – | – | – | – | – | – | – | – | – | – | – |
| CCOC(=O)N1CCN(C(=S)SCC(O)Cn2c([N+](=O)[O-])cnc2C)CC1 (racemic) | 15 (≈ 6.25 µg/mL) | 60 (≈ 25 µg/mL) | 1610 | 107 | 26 | <=2.4 | <=12.7 | – | – | – | – | – | – | – | – | – | – | – |
